Source: ChEMBL document CHEMBL2401738, “Construction and functionalization of pyranone ring fused with pyran moiety: design and synthesis of novel pyrano[4,3-b]pyran-5(4H)-ones as potential inhibitors of sirtuins” (Bioorg Med Chem Lett, 2013)

Test system: Saccharomyces cerevisiae
Experiment: Inhibition of Saccharomyces cerevisiae TEL::URA3 SIR2-mediated URA3 reporter gene silencing at 50 uM after 24 to 48 hrs in presence of 5-FOA relative to control
In short: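 Yeast strain with telomere-integrated URA3 reporter. Sir2 silencing of URA3 allows growth in 5-fluoroorotic acid, and inhibition of the yeast SIRT1 homologue Sir2 is scored by reduced growth in 5-FOA. Stereoisomer mixtures were tested unseparated at a single fixed concentration of 50.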

Compound	inhibition [%]
CC1(C)CC(=O)C2=C(C1)Oc1c(I)c(C3(O)CCCCC3)oc(=O)c1C2c1ccc(F)cc1 (configuration not stated)	25.3
CC1(C)CC(=O)C2=C(C1)Oc1c(I)c(-c3ccccc3)oc(=O)c1C2c1cccs1 (configuration not stated)	43.2
CC1(C)CC(=O)C2=C(C1)Oc1c(I)c(-c3ccccc3)oc(=O)c1C2c1ccco1 (configuration not stated)	15.3
CCCCC#Cc1c(-c2ccccc2)oc(=O)c2c1OC1=C(C(=O)CC(C)(C)C1)C2c1cccc(O)c1 (configuration not stated)	1.01
COc1ccc(C2C3=C(CC(C)(C)CC3=O)Oc3c(I)c(-c4ccccc4)oc(=O)c32)cc1 (configuration not stated)	32.4
CCOC(=O)C1=C(C)Oc2c(I)c(-c3ccccc3)oc(=O)c2C1c1cccc(F)c1 (configuration not stated)	0.5
CCC1C2=C(CC(C)(C)CC2=O)Oc2c(I)c(-c3ccccc3)oc(=O)c21 (configuration not stated)	43.9
CC1(C)CC(=O)C2=C(C1)Oc1c(I)c(-c3ccccc3)oc(=O)c1C2c1ccc(F)cc1 (configuration not stated)	49.5
CCOC(=O)C1=C(C)Oc2c(-c3ccc(O)cc3)c(-c3ccccc3)oc(=O)c2C1c1cccc(F)c1 (configuration not stated)	1.51
CC1(C)CC(=O)C2=C(C1)Oc1c(-c3ccccc3)c(-c3ccccc3)oc(=O)c1C2c1cccc(O)c1 (configuration not stated)	3.3

Test system: Saccharomyces cerevisiae
Experiment: (§1) Inhibition of Saccharomyces cerevisiae TEL::URA3 SIR2-mediated URA3 reporter gene silencing after 24 to 48 hrs in presence of 5-FOA
In short: (§2)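 Yeast cell-based reporter silencing assay with URA3 integrated in the telomeric region. Sir2-mediated silencing of URA3 permits growth in 5-fluoroorotic acid, so Sir2 inhibition is read as loss of growth on 5-FOA. Compounds were tested as unseparated stereoisomer mixtures over a dose range, and IC50 was taken from the dose-response.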

Compound	inhibition
CCC1C2=C(CC(C)(C)CC2=O)Oc2c(I)c(-c3ccccc3)oc(=O)c21 (configuration not stated)	Dose-dependent effect

Test system: not listed separately
Experiment: as §1
In short: as §2

Compound	IC50 [µM]
CCC1C2=C(CC(C)(C)CC2=O)Oc2c(I)c(-c3ccccc3)oc(=O)c21 (configuration not stated)	78
